ChEMBL document CHEMBL2086242, “Synthesis and SAR studies of mono O-prenylated coumarins as potent 15-lipoxygenase inhibitors” (Eur J Med Chem, 2012)
Active and inactive are the calls of the source. The rule behind the calls is not given here.

Legend:
[1] = Inhibition of soybean 15-lipoxygenase by MBTH-DMAB method; parameters: species or system Glycine max
Outline: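 Test sample in ethanol was preincubated 5 min at room temperature with SLO (stock 4000 units/mL) in 50 mM phosphate, pH 7.0, with an ethanol control. Linoleic acid (Tween 20/KOH) started peroxidation. After 7 min, DMAB (solution A) and then MBTH with hemoglobin at pH 5.0 (solution B) developed colour. After 5 min more, 2% SDS stopped the reaction.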

Glycine max = experiment: Competitive inhibition of soybean 15-lipoxygenase at 1.25 to 5 uM by Lineweaver-Burk plot
Outline: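 Soybean 15-lipoxygenase activity was read by the MBTH–DMAB end-point method at linoleic acid levels of 25, 50, 100 and 200, plotted as double-reciprocal (Lineweaver–Burk) curves with and without inhibitor.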

[2] = molecular target: T1, Polyunsaturated fatty acid lipoxygenase ALOX15 (Homo sapiens, UniProt P16050); experiment: Inhibition of recombinant human 15-lipoxygenase by MBTH-DMAB method
T1 sequence (P16050 whole entry): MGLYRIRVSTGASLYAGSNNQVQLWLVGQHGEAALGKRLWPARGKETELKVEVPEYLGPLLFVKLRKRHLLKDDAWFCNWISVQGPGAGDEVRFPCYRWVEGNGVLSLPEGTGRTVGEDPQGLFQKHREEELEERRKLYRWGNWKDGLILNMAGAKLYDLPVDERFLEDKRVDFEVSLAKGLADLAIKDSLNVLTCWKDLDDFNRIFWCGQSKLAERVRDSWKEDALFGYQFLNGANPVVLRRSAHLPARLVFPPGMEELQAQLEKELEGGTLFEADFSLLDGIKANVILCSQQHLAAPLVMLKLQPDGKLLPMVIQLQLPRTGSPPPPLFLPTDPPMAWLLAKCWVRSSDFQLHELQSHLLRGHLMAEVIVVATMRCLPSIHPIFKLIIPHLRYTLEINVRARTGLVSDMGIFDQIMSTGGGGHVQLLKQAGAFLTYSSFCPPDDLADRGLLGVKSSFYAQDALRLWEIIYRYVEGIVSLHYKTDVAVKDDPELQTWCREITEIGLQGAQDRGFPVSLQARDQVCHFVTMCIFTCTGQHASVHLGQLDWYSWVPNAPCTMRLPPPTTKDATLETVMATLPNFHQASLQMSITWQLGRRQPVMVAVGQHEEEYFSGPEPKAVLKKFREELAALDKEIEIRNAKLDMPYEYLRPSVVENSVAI

Row | Compound | IC50 [1] [µM] | inhibition (Glycine max) | IC50 [2] [µM]
1 | CC(C)=CCC/C(C)=C/CC/C(C)=C/COc1cc(=O)oc2ccccc12 | 3.5 | – | –
2 | CC(C)=CCC/C(C)=C/COc1cccc2ccc(=O)oc12 | 8.1 | – | –
3 | CC(C)=CCC/C(C)=C/CC/C(C)=C/COc1ccc2oc(=O)ccc2c1 | 2.1 | – | 1.3
4 | CC(C)=CCOc1cccc2ccc(=O)oc12 | 46.5 | – | –
5 | CC(C)=CCC/C(C)=C/CC/C(C)=C/COc1cccc2ccc(=O)oc12 | 5.8 | – | –
6 | CC(C)=CCC/C(C)=C/COc1cccc2oc(=O)ccc12 | 2.8 | – | –
7 | CC(C)=CCOc1cc(=O)oc2ccccc12 | 43.9 | – | –
8 | CC(C)=CCC/C(C)=C/CC/C(C)=C/COc1ccccc1 [FARNESYL PHENYL ETHER] | 2.7 | – | > 50
9 | CC(C)=CCC/C(C)=C/COc1cc(=O)oc2ccccc12 | 5.6 | – | 42.6
10 | CC(C)=CCC/C(C)=C/COc1cc2ccccc2oc1=O | 4.7 | – | > 100
11 | CC(C)=CCC/C(C)=C/CC/C(C)=C/COc1ccc2ccc(=O)oc2c1 [UMBELLIPRENIN] | 3.1 | – | –
12 | Cc1nc(N2CCN(C)CC2)nc2c1Nc1ccccc1S2 | 21.2 | – | –
13 | CC(C)=CCC/C(C)=C/CC/C(C)=C/COc1cccc2oc(=O)ccc12 | 0.8 | – | 3.6
14 | O=C(O)/C=C/c1ccc(O)c(O)c1 [CAFFEIC ACID] | 39.4 | – | –

Further molecules by falling IC50 [1], results first:

Row | IC50 [1] [µM] | inhibition (Glycine max) | IC50 [2] [µM] | Compound
15 | 69.4 | – | – | CC(C)=CCOc1ccc2oc(=O)ccc2c1
16 | 60.4 | – | – | CC(C)=CCOc1ccc2ccc(=O)oc2c1 [7-PRENYLOXYCOUMARIN]
17 | 54.4 | – | – | CC(C)=CCOc1cc2ccccc2oc1=O
18 | 39.8 | – | – | CC(C)=CCOc1cccc2oc(=O)ccc12
19 | 9.6 | – | 6.8 | CC(C)=CCC/C(C)=C/COc1ccc2oc(=O)ccc2c1
20 | 6.3 | – | – | CC(C)=CCC/C(C)=C/COc1ccc2ccc(=O)oc2c1 [AURAPTENE]
21 | 1.7 | Active | > 50 | CC(C)=CCC/C(C)=C/CC/C(C)=C/COc1cc2ccccc2oc1=O
